The results in this text go back to ChEMBL document CHEMBL3351828, “Design and optimization of highly-selective fungal CYP51 inhibitors” (Bioorg Med Chem Lett, 2014).

The structures appear in SMILES notation. ≈ marks a conversion by molar mass, not a printed value.

Broadly, the MIC50 is the lowest concentration that inhibits either 50% of growth or 50% of the strains tested, depending on the study. A word on the IC50: it is the concentration needed to halve the response being measured. What is called Kd is the free concentration of one partner at which half of the binding sites on the other are occupied at equilibrium, for simple one-to-one binding. One may read the half-life as the time in which the quantity being followed falls by half.

Data set [1] deals with Candida albicans. Description: Antifungal activity against Candida albicans by broth macrodilution method. Type of data set: functional. In short, it runs like this: (§1)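 MIC against standard ATCC isolates determined under CLSI guidelines, M27-A3 for yeasts. […] Units μg/mL.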
For another data set, the target named is Cytochrome P450 3A4 (Homo sapiens, UniProt P08684). Description: Inhibition of CYP3A4 in human hepatocytes using testosterone as substrate by HPLC/MS/MS method. Type of data set: ADME, cell-based, Hepatocyte.
Cytochrome P450 3A4, sequence (P08684 whole entry): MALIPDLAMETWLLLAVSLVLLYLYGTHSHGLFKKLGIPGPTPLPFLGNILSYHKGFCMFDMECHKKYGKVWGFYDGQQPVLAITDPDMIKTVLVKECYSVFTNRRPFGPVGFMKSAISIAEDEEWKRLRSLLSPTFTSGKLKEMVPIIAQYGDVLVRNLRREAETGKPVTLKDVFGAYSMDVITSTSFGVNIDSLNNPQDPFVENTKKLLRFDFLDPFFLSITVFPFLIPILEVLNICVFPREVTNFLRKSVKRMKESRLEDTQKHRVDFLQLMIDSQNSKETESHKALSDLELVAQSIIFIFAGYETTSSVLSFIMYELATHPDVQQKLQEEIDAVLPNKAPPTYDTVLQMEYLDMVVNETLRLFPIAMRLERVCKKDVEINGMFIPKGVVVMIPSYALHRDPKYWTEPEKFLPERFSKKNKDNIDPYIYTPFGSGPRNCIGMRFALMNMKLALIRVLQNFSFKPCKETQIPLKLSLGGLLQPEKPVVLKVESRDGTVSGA
For another data set, the system named is Trichophyton rubrum. Description: Antifungal activity against Trichophyton rubrum by broth macrodilution method. The data set is classed as functional. In short, it runs like this:
as §1

Data set [2] in a line: Selectivity index, ratio of IC50 for human hepatocytes CYP3A4 to MIC for Trichophyton rubrum. More on the design: species or system Hepatocyte. The gist of the method:
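CYP3A4 IC50 measured in pooled human hepatocyte microsomes with 150 μM testosterone as substrate, a concentration equal to the Km determined in the same lab. […] Selectivity index calculated as CYP3A4 IC50 (μM) divided by T. rubrum MIC (μg/mL).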

The subject of data set [3] is Candida albicans. Description: Antifungal activity against Candida albicans R303 infected in CD-1 mouse assessed as reduction of kidney fungal burden at 50 mg/kg, po administered 2 hrs post infection on day 1 measured on day 2 relative to vehicle-treated control. The data set is classed as functional. The gist of the method: (§2)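 Female CD-1 mice (7 weeks, 18-25 g) made neutropenic with IP cyclophosphamide (150 mg/kg) on days 4 and 1 before tail-vein inoculation with C. albicans R303. Single oral dose given 2 h after infection on day 1. Kidneys harvested day 2 and homogenized in PBS. CFU/kidney counted on SDA plates from serial dilutions. Percent reduction taken versus vehicle-treated controls. Fluconazole used as positive control.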

For data set [4], the system named is Candida albicans. Description: Antifungal activity against Candida albicans R303 infected in CD-1 mouse assessed as reduction of kidney fungal burden at 10 mg/kg, po administered 2 hrs post infection on day 1 measured on day 2 relative to vehicle-treated control. The data set is classed as functional. In short, it runs like this:
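Female CD-1 mice (7 weeks, 18-25 g) made neutropenic with IP cyclophosphamide 150 mg/kg at 4 and 1 days before tail-vein inoculation with C. albicans R303. Single oral dose 2 h post-infection on day 1. Kidneys harvested day 2, homogenized in PBS, serially diluted and plated on SDA for CFU/kidney. Read-out: percent reduction in kidney fungal burden versus vehicle-treated controls.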

The target of data set [5] is Lanosterol 14-alpha demethylase (Candida albicans (strain SC5314 / ATCC MYA-2876) (Yeast), UniProt P10613). Description: Binding affinity to Candida albicans CYP51.
Lanosterol 14-alpha demethylase, sequence (P10613 whole entry): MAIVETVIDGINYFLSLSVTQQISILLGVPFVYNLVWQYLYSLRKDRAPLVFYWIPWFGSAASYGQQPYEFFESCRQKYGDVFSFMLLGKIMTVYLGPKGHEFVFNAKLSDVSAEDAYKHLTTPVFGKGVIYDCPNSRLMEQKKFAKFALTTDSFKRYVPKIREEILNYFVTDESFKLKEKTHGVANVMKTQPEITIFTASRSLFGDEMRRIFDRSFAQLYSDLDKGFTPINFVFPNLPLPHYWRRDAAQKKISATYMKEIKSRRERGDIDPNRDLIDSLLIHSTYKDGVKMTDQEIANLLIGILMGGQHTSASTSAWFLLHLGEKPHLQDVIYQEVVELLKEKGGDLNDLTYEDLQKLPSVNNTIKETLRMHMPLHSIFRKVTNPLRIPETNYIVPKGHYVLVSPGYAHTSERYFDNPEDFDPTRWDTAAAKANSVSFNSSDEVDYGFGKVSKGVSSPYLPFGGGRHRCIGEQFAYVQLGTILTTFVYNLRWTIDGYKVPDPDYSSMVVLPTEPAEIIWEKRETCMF
Data set [6] in a line: Selectivity for yeast CYP51 over human CYP51.
A further data set concerns the target Cytochrome P450 2C9 (Homo sapiens, UniProt P11712). Description: Inhibition of CYP2C9 (unknown origin). The data set is classed as ADME.
Another data set deals with Cytochrome P450 2C19 (Homo sapiens, UniProt P33261). Description: Inhibition of CYP2C19 (unknown origin). Type of data set: ADME.
Cytochrome P450 2C19, sequence (P33261 whole entry): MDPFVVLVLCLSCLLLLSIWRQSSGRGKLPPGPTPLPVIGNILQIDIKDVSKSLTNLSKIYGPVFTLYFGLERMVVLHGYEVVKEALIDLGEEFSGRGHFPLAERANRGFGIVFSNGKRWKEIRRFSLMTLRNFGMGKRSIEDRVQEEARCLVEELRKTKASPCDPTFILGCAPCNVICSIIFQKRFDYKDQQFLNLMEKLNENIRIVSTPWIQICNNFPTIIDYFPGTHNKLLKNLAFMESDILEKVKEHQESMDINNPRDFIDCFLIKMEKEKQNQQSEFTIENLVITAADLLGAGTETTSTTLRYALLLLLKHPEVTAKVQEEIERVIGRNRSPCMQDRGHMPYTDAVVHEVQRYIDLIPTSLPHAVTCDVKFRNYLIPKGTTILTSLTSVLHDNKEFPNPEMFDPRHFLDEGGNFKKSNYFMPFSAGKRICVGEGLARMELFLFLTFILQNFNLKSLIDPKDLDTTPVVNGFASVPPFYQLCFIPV
Data set [7] can be described thus: Metabolic stability in human liver microsomes after 2 hrs. Type of data set: ADME. Particulars: read-out: Stability. (Liver microsomes are vesicles of endoplasmic reticulum, rich in cytochrome P450 enzymes.)
Data set [8] in a line: Half life in po dosed human. Type of data set: ADME, organism-based. Particulars: in vivo.
The test system of data set [9] is Candida albicans. Description: Antifungal activity against Candida albicans infected in mouse candidiasis model assessed as reduction of kidney fungal burden at 10 mg/kg, po. The data set is classed as functional. More on the design: scale not given: the % may be the effect or the level left.
Data set [10] relates to Trichophyton mentagrophytes. Description: Antifungal activity against Trichophyton mentagrophytes infected in guinea pig dermatophytosis model assessed as mycological efficacy at 10 mg/kg, po administered for 9 days. The data set is classed as functional.
Data set [11] concerns Candida albicans. Description: Antifungal activity against Candida albicans R303 infected in CD-1 mouse assessed as reduction of kidney fungal burden at 20 mg/kg, po administered 2 hrs post infection on day 1 measured on day 2 relative to vehicle-treated control. The data set is classed as functional. In short, it runs like this: as §2

Cytochrome P450 2C9, sequence (P11712 whole entry): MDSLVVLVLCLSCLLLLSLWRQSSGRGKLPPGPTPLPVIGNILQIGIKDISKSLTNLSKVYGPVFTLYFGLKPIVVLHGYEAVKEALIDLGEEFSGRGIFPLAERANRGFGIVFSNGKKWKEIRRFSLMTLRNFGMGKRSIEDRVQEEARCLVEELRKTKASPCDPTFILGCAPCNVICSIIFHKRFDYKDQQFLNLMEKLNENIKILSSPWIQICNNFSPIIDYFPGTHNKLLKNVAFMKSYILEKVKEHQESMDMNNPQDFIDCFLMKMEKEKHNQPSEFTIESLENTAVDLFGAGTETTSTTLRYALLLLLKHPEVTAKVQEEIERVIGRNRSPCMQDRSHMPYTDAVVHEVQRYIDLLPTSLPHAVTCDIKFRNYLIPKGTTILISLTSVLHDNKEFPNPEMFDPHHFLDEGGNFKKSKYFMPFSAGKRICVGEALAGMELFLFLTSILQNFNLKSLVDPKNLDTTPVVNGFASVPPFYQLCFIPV

`O[C@@](Cn1cnnn1)(c1ccc(F)cc1F)C(F)(F)c1ccc(-c2ccc(Cl)cc2)cn1`: the MIC50 is no more than 0.001 µg/mL against Candida albicans [1] and 0.004 µg/mL (≈ 0.00862 µM) against Trichophyton rubrum. On Cytochrome P450 3A4, the IC50 is 36 µM. For the same compound, in [2], the “Selectivity Index” value was 9000.

`C[C@@H](c1ncncc1F)[C@](O)(Cn1ccnn1)c1ccc(F)cc1F` had an MIC50 against Candida albicans [1] greater than 16 µg/mL. At Cytochrome P450 3A4, this compound showed an IC50 of 8 µM.

As for `O[C@@](Cn1cnnn1)(c1ccc(F)cc1F)C(F)(F)c1ccc(-c2ccc(OC(F)(F)F)cc2)cn1`, the MIC50 in the data set on Candida albicans [1] and against Trichophyton rubrum was no more than 0.001 µg/mL in each case. The half-inhibitory concentration (IC50) on Cytochrome P450 3A4 stood at 79 µM. Besides, the “Selectivity Index” value in [2] is on record as greater than 79000.

In the data set on Candida albicans [1], `OC(Cn1cnnn1)(c1ccc(F)cc1F)C(F)(F)c1ccccn1` (stereo not given) registered an MIC50 of 0.25 µg/mL (≈ 0.708 µM). The compound further returned an IC50 at Cytochrome P450 3A4 of 136 µM. For the same compound, the Efficacy with Candida albicans [3] was found to be 98%.

In the data set with Candida albicans [1], `C[C@@H](c1ncncc1F)[C@](O)(Cn1cnnc1)c1ccc(F)cc1F` registered an MIC50 greater than 16 µg/mL. On Cytochrome P450 3A4, this compound registered a 50% inhibitory concentration (IC50) of 51 µM.

The compound `C[C@@H](c1ncncc1F)[C@](O)(Cn1ccnc1)c1ccc(F)cc1F` had an MIC50 against Candida albicans [1] of 0.5 µg/mL (≈ 1.44 µM). For the same compound, the IC50 on Cytochrome P450 3A4 was determined as 0.8 µM.

`OC(Cn1cnnn1)(c1ccc(F)cc1F)C(F)(F)c1ccc(-c2ccc(F)cc2)cn1` (stereo not given) showed an MIC50 with Candida albicans [1] of 0.016 µg/mL (≈ 0.0358 µM). The Efficacy with Candida albicans [4] is listed as 99%.

For the compound `C[C@@H](c1ncncc1F)[C@](O)(Cn1cncn1)c1ccc(F)cc1F` [VORICONAZOLE], the MIC50 with Candida albicans [1] was determined as 0.06 µg/mL (≈ 0.172 µM).

Compound `C[C@@H](c1ncncc1F)[C@](O)(Cn1ncnn1)c1ccc(F)cc1F` yielded an MIC50 in the data set with Candida albicans [1] of 8 µg/mL (≈ 22.8 µM). At Cytochrome P450 3A4, this compound came in with a half-maximal inhibitory concentration (IC50) of 46 µM.

With `O[C@@](Cn1cnnn1)(c1ccc(F)cc1F)C(F)(F)c1ccc(-c2ccc(C(F)(F)F)cc2)cn1`, the MIC50 in the data set with Candida albicans [1] is no more than 0.001 µg/mL; against Trichophyton rubrum, 0.002 µg/mL (≈ 0.00402 µM). This compound yielded an IC50 on Cytochrome P450 3A4 of 54 µM. Besides, in [2], the “Selectivity Index” value came out at 27000.

With `N#Cc1ccc(-c2ccc(C(F)(F)C(O)(Cn3cnnn3)c3ccc(F)cc3F)nc2)cc1` (stereo not given), the MIC50 with Candida albicans [1] is no more than 0.016 µg/mL. At Cytochrome P450 3A4, this compound had an IC50 of 16 µM. In addition, in the data set on Candida albicans [3], the Efficacy is reported as 100%.

`O[C@@](Cn1cnnn1)(c1ccc(F)cc1F)C(F)(F)c1ccc(Cl)cn1` showed an MIC50 with Candida albicans [1] of 0.25 µg/mL (≈ 0.645 µM). The IC50 at Cytochrome P450 3A4 turned out to be 74 µM. Further, the Efficacy in the data set on Candida albicans [3] is on record as 100%.

Compound `C[C@@H](c1ncncc1F)[C@](O)(Cn1cnnn1)c1ccc(F)cc1F` displayed an MIC50 against Candida albicans [1] of 1 µg/mL (≈ 2.85 µM). On Cytochrome P450 3A4, this compound yielded an IC50 of 32 µM.

On to `O[C@@](Cn1cnnn1)(c1ccc(F)cc1F)C(F)(F)c1ccc(-c2ccc(OCC(F)(F)F)cc2)cn1` [OTESECONAZOLE], for which the MIC50 in the data set with Candida albicans [1] and in the data set with Trichophyton rubrum was no more than 0.001 µg/mL in each case. Further, the IC50 at Cytochrome P450 3A4 amounted to 65 µM; against Cytochrome P450 2C9, 99 µM; against Cytochrome P450 2C19 it was 72 µM. Besides, the “Selectivity Index” value in data set [2] is greater than 65000. For the same compound, in [5], the Kd is no more than 0.039 µM. The Selectivity ratio in data set [6] is greater than 2200. In data set [7], the remaining at 2 h is greater than 99%. In data set [8], this compound registered a half-life greater than 24 h. Also, the values for the Activity (in the data set with Candida albicans [9]; in data set [10]) were 99% and 86%, respectively.

On to `OC(Cn1cnnn1)(c1ccc(F)cc1F)C(F)(F)c1ccc(-c2ccc(C(F)(F)F)cc2)cn1` (stereo not given), for which, in the data set with Candida albicans [1], the MIC50 is no more than 0.016 µg/mL. For the same compound, the IC50 against Cytochrome P450 3A4 was greater than 60 µM. The Efficacy with Candida albicans [11] is reported as 94%.

Turning to `CCC(C)n1ncn(-c2ccc(N3CCN(c4ccc(OCC5COC(Cn6cncn6)(c6ccc(Cl)cc6Cl)O5)cc4)CC3)cc2)c1=O` (stereo not given) [ITRACONAZOLE], the MIC50 came to 0.016 µg/mL (≈ 0.0227 µM) with Candida albicans [1] and 0.062 µg/mL (≈ 0.0879 µM) in the data set on Trichophyton rubrum.

In the case of `OC(Cn1cncn1)(Cn1cncn1)c1ccc(F)cc1F` [FLUCONAZOLE], in the data set on Candida albicans [4], the Efficacy came out at 99%.

Take `OC(Cn1cnnn1)(c1ccc(F)cc1F)C(F)(F)c1ccc(OCC(F)(F)F)cn1` (stereo not given): the MIC50 with Candida albicans [1] turned out to be 0.06 µg/mL (≈ 0.133 µM). On Cytochrome P450 3A4, this compound registered an IC50 of 72 µM. Also, the Efficacy in the data set with Candida albicans [3] came out at 81%.
